≈ marks a conversion by molar mass, not a printed value. Calls of active or inactive are those of the source. The calls are words filed in the database; no cut-off is given here.

The values below come from ChEMBL document CHEMBL2375286, “Design and synthesis of a series of α-benzyl phenylpropanoic acid-type peroxisome proliferator-activated receptor (PPAR) gamma partial agonists with improved aqueous solubility” (Bioorg Med Chem, 2013).

Data set [1] concerns the target T1, Peroxisome proliferator-activated receptor gamma (Homo sapiens) (UniProt P37231).
T1 sequence (whole entry): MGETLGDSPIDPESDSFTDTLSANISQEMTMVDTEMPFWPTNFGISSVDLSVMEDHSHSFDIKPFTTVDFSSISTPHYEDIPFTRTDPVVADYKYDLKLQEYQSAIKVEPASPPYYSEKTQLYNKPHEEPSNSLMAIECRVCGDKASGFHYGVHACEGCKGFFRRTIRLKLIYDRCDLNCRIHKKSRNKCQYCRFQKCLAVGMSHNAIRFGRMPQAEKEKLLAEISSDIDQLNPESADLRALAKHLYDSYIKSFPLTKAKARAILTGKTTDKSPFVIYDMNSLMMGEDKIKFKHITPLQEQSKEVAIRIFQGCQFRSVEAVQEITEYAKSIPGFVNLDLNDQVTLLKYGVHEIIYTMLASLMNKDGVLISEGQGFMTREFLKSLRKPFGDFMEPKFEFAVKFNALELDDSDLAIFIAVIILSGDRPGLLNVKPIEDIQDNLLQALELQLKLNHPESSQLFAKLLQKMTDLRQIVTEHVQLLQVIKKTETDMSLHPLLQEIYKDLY
Briefly: Agonist activity at human PPAR-gamma1 LBD (176 to 477) transfected in african green monkey CV1 cells after 40 hrs by beta galactosidase-based luciferase reporter gene assay relative to rosiglitazone. Format: cell-based. As to conditions: CV-1. In a few lines: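 GAL4-PPAR chimera transactivation in CV-1 cells (0.5×10^5/well, 24 h), lipofected 5 h with 30 ng receptor plasmid, 250 ng MH100x4-tk-luc reporter, 350 ng pCMX-βGAL normalisation plasmid, 120 ng pGEM4 carrier. Compounds for 40 h. Luciferase and βGAL read from lysates. Activity scaled between 0.1% DMSO (minimum) and 10^-5 M rosiglitazone maleate (maximum). EC50 = concentration giving 50% maximal reporter activity.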
(In a reporter assay the amount or activity of a reporter protein is the signal.)

Data set [2] addresses T2, Peroxisome proliferator-activated receptor gamma (Homo sapiens, UniProt P37231).
T2 sequence (P37231 whole entry): T1 sequence (whole entry)
Briefly: Agonist activity at human PPAR-gamma1 LBD (176 to 477) transfected in african green monkey CV1 cells after 40 hrs by beta galactosidase-based luciferase reporter gene assay. Format: cell-based, CV-1. In a few lines:
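CV-1 cells seeded at 0.5×10^5 per well, cultured 24 h, then lipofected for 5 h. Transfection mix: 30 ng GAL4-PPAR chimeric receptor plasmid, 250 ng MH100x4-tk-luc reporter, 350 ng pCMX-βGAL for normalization, 120 ng pGEM4 carrier. Compounds added for 40 h, then luciferase and βGAL read in lysates. Activity scaled between 0.1% DMSO (minimum) and 10^-5 M rosiglitazone maleate (maximum). EC50 is the concentration giving 50% of maximal reporter activity.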

Data set [3] is described as follows: Thermodynamic solubility of the compound in phosphate buffer at pH 7.2 to 7.4 after 48 hrs by UV-HPLC analysis. Format: physicochemical. As to conditions: read-out: Therm_solubility. In a few lines:
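About 1 mg of compound ground and suspended in 1.0 mL phosphate buffer (pH 7.2–7.4), then shaken 48 h at 25 °C. Suspension filtered (0.45 μm), filtrate diluted in CH3CN and analysed by HPLC with UV detection at 254 nm. Concentration taken from a calibration curve and corrected for dilution.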

Data set [4] deals with OCUM-2MD3. Briefly: Induction of apoptosis in human OCUM-2MD3 cells after 72 hrs by Hoechst 33342/propidium iodide staining-based fluorescence microscopy. Type of data set: functional, cell-based. In a few lines:
(§1)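 OCUM-2MD3 cells grown in DMEM/F12 (1:1); OUMS-24 normal fibroblasts grown in DMEM; both media with 10% FBS, 100 μg/mL kanamycin and 0.5 μg/mL Fungizone. Cells plated, incubated 24 h, then treated with compound at 1–100 μM for 72 h. Stained with 1 μg/mL Hoechst 33342 plus 5 μg/mL propidium iodide for 20 min in the dark and examined by fluorescence microscopy. Cells with fragmented or shrunken nuclei counted as apoptotic; result given as % increase over DMSO control.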

The test system of data set [5] is OCUM-2MD3. The experiment in a line: Induction of apoptosis in human OCUM-2MD3 cells at 10 to 100 uM after 72 hrs by Hoechst 33342/propidium iodide staining-based fluorescence microscopy. Format: functional, cell-based. In a few lines: as §1
Data set [6] in a line: Induction of apoptosis in human OUMS-24 cells at 100 uM after 72 hrs by Hoechst 33342/propidium iodide staining-based fluorescence microscopy. Format: cell-based. As to conditions: oums-24, 72 h. In a few lines: as §1
In data set [7] the target is T3, Peroxisome proliferator-activated receptor gamma (Mus musculus) (UniProt P37238).
T3 sequence (whole entry): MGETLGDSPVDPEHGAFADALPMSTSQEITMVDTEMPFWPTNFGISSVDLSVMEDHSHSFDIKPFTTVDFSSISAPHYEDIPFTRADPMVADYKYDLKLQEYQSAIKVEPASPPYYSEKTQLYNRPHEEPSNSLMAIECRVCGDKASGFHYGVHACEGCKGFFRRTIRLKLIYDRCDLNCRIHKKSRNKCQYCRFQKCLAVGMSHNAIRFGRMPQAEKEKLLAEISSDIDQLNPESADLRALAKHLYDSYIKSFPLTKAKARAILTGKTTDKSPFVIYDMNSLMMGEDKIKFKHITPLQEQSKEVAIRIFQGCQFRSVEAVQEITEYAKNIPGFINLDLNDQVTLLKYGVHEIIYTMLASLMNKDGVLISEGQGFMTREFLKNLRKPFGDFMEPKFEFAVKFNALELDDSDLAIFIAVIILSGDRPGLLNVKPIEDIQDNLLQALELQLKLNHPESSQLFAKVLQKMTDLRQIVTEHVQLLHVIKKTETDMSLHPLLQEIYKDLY
Briefly: Agonist activity at PPAR-gamma in mouse 3T3-L1 cells assessed as adipocyte differentiation after 6 days by Oil Red O staining. Format: cell-based. In a few lines: (§2)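 3T3-L1 cells grown in DMEM with 10% FBS. At confluence, differentiation started with 1 μM dexamethasone, 0.5 mM IBMX and 5 μg/mL insulin for 2 days. Ligands then added at 1–1000 nM. After 6 days cells stained with Oil Red O and adipogenesis read as absorbance at OD550. Error bars are SD.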

Data set [8] concerns the target T3, Peroxisome proliferator-activated receptor gamma (Mus musculus). The experiment in a line: Agonist activity at PPAR-gamma in mouse 3T3-L1 cells assessed as adipocyte differentiation at 1 to 1000 nM after 6 days by Oil Red O staining. Type of data set: cell-based. In a few lines: as §2
For data set [9] the target is unchanged. Briefly: Agonist activity at PPAR-gamma in mouse 3T3-L1 cells assessed as induction of triglyceride accumulation at 1 to 1000 nM after 6 days by Oil Red O staining. Format: cell-based. In a few lines:
as §2

For data set [10] the target is unchanged. The experiment in a line: Partial agonist activity at PPAR-gamma in mouse 3T3-L1 cells assessed as adipocyte differentiation at […] after 6 days by Oil Red O staining. Type of data set: cell-based. In a few lines:
as §2

The nature of data set [11]: Induction of apoptosis in human OUMS-24 cells after 72 hrs by Hoechst 33342/propidium iodide staining-based fluorescence microscopy. As to conditions: oums-24, 72 h. Format: cell-based. In a few lines:
as §1

What is called EC50 is the concentration needed to bring the measured effect to its halfway point. In data set [1], `CCCOc1ccc(C[C@@H](Cc2ccccc2)C(=O)O)cc1CNC(=O)c1ccc(-c2cncnc2)cc1` registered an Efficacy of 82.7%. In data set [2], this compound came in with a 50% effective concentration (EC50) of 3100 nM. Besides, the solubility thermodynamic at 48 h in [3] came out at 190 µg/mL (≈ 373 µM).
In data set [1], `CCCOc1ccc(C[C@@H](Cc2ccccc2)C(=O)O)cc1CNC(=O)c1ccc(-c2ccccc2F)cc1` gave an Efficacy of 95%. The compound also displayed a concentration giving a half-maximal response (EC50) in [2] of 49.5 nM. Also, in [3], the solubility thermodynamic at 48 h is below 1 µg/mL.
On to `CCCOc1ccc(C[C@H](Cc2ccccc2)C(=O)O)cc1CNC(=O)c1ccc(C23CC4CC(CC(C4)C2)C3)cc1`, for which the Activity result was “Dose-dependent effect” in data set [4] and “Toxic” in data set [6]. Further, the result in [5] was Active. Further, the solubility thermodynamic at 48 h in data set [3] was below 1 µg/mL.
Regarding `CCCOc1ccc(C[C@H](CC)C(=O)O)cc1CNC(=O)c1ccc(C23CC4CC(CC(C4)C2)C3)cc1`, in data set [7], the Activity result was “Dose-dependent effect”. The outcome in [8] and in data set [9] was Active.
Consider `CCCOc1ccc(C[C@@H](Cc2ccccc2)C(=O)O)cc1CNC(=O)c1ccc(-c2ncccn2)cc1`, for which the Activity entry in [4] is “Dose-dependent effect”. In addition, the Efficacy in data set [1] came to 65%. The result in data set [8], in data set [9] and in data set [10] was Active. The same compound came in with a concentration giving a half-maximal response (EC50) in data set [2] of 34.6 nM. Moreover, in data set [3], the solubility thermodynamic at 48 h stood at 301 µg/mL (≈ 591 µM).
`CCCOc1ccc(C[C@@H](Cc2ccccc2)C(=O)O)cc1CNC(=O)c1ccc(-c2ccncc2)cc1` came in with an Efficacy in [1] of 108%. Moreover, the concentration giving a half-maximal response (EC50) in data set [2] worked out at 1690 nM. Further, the solubility thermodynamic at 48 h in [3] turned out to be 34.1 µg/mL (≈ 67 µM).
For `CCCOc1ccc(C[C@@H](Cc2ccccc2)C(=O)O)cc1CNC(=O)c1ccc(-c2ccccn2)cc1`, in that order: 113%, 186 nM and 17 µg/mL (≈ 33.4 µM).
Take `CCCOc1ccc(C[C@@H](Cc2ccccc2)C(=O)O)cc1CNC(=O)c1ccc(-c2cnccn2)cc1`: the Efficacy in data set [1] amounted to 58.2%. In addition, in [2], a half-maximal effect (EC50) was put at 714 nM. In addition, the solubility thermodynamic at 48 h in [3] turned out to be 32.2 µg/mL (≈ 63.2 µM).
In the same order, the values of `CCCOc1ccc(C[C@@H](Cc2ccccc2)C(=O)O)cc1CNC(=O)c1ccc(-c2cccc(F)c2)cc1` are 99.7%, 28.7 nM and below 1 µg/mL.
For `CCCOc1ccc(C[C@@H](Cc2ccccc2)C(=O)O)cc1CNC(=O)c1ccc(-c2cccs2)cc1`, in that order: 76%, 65.2 nM and below 1 µg/mL.
For `CCCOc1ccc(C[C@@H](Cc2ccccc2)C(=O)O)cc1CNC(=O)c1ccc(-c2cccnc2)cc1`, in that order: 100%, 844 nM and 69.5 µg/mL (≈ 137 µM).
Regarding `CCCOc1ccc(C[C@@H](Cc2ccccc2)C(=O)O)cc1CNC(=O)c1ccc(-c2ccccc2)cc1`, the Efficacy in data set [1] was found to be 95.7%. The EC50 in data set [2] amounted to 85.9 nM. For the same compound, the solubility thermodynamic at 48 h in [3] is below 1 µg/mL.
Consider `CCc1ccc(CCOc2ccc(CC3SC(=O)NC3=O)cc2)nc1` (centres undefined) [PIOGLITAZONE], for which the Activity result is “Dose-dependent effect” in [4] and “Non-toxic” in data set [11].
In [1], `CCCOc1ccc(C[C@@H](Cc2ccccc2)C(=O)O)cc1CNC(=O)c1ccc(-c2ccccc2C)cc1` registered an Efficacy of 72.7%. Moreover, the concentration for a half-maximal effect (EC50) in data set [2] was determined as 73.8 nM. In addition, the solubility thermodynamic at 48 h in data set [3] was below 1 µg/mL.
In the same order, the values of `CCCOc1ccc(C[C@@H](Cc2ccccc2)C(=O)O)cc1CNC(=O)c1ccc(-c2ccc(F)cc2)cc1` are 104%, 103 nM and below 1 µg/mL.
